Rin1 Abl inh: human Rin1-Abl interaction inhibition; TR-FRET Rin1/Abl binding, biochemical; inhibition, % at 7.35 µM; 360,000 tested, 0.4% active; in the data active means inhibition above about 5%, passing the limit was not always enough
Tb MetRS inh: blocks T. brucei methionyl-tRNA synthetase activity. purified T. brucei MetRS, ATP depletion, Kinase-Glo luminescence. inhibition, % at 11.9 µM. 360,000 tested, 0.4% active. AID 624268;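 active means inhibition above a per-plate cutoff of the control wells' mean inhibition plus 3 SD, cut at about 5.5% in these data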;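 further: 0% = DMSO wells median and 100% = median of wells with control inhibitor compound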
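Material – parasite MetRS enzyme · Medium – HEPES-MgCl2-KCl buffer plus DTT, spermine, BSA, pyrophosphatase · Reagent – ATP, methionine and E. coli bulk tRNA substrates · Times – 15 min enzyme-compound preincubation, 2 h reaction, 10 min detection, 25 °C · Measured by – luminescence of leftover ATP · Evaluation – percent inhibition relative to median high and low control wells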
PG9 Ab binder: PG9 antibody binding by small molecule | 360,000 tested, 0.43% active | TR-FRET gp120-PG9 antibody binding | inhibition, % at 6.7 µM; in the data active means inhibition above about 8.5%
NR1D1 modulator: Rev-erb alpha (human) modulation; 370,000 tested, 0.79% active; activity, % at 10 µM; Rev-erbα–FITC-DNA binding, fluorescence polarization, 90 min;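 active means activity above about 14%, limit read from the data; passing the limit was not always enough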;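 further: 0% = DMSO wells with 35 nM protein and 100% = DMSO wells with 750 nM protein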
Rin1-Abl confirm: confirmation of inhibitors of human Rin1-Abl interaction; shares compounds with Rin1 Abl inh; TR-FRET Rin1-Abl binding, purified proteins; inhibition, % at 7.35 µM; 1,300 tested, 49% active
GFP quencher: counter-screen for Rin1-Abl inhibitors: GFP fluorescence quenchers; shares compounds with Rin1 Abl inh; inhibitors/quenchers counterscreen; inhibition, % at 6.75 µM; 1,300 tested, 8.5% active;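 further: ABL1-eGFP fusion protein alone without its partner RIN1-SBP; 0% = protein with vehicle and 100% = wells lacking protein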
GFP quench dose: quenches GFP in dose response, Rin1-Abl counter-screen | IC50, µM | 230 tested, under 10 active | GFP fluorescence interference/quenching counterscreen | AID 602182 | shares compounds with Rin1 Abl inh; call rule not given here;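 further: ABL1-eGFP fusion protein alone without its RIN1 binding partner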
* hit, by the source's call; x = no result shown; ! = not active in a repeat. An excerpt weighted towards active compounds, which were near 1.8% of everything screened. Unless noted, no stated cut-off is given here; in the data, active means inhibition above about 6.5%; inactive means the rest.

SMILES	Rin1 Abl inh	Tb MetRS inh	PG9 Ab binder	NR1D1 modulator	Rin1-Abl confirm	GFP quencher	others
O=c1[nH]c2ccccc2n1C1CCN(C(c2ccnc3ccccc23)c2nnnn2-c2ccc3c(c2)OCCO3)CC1 (stereo unspecified)	45*	1	-1	1	32*	0	GFP quench dose=>67
C=C[C@H]1CN2CC[C@H]1C[C@@H]2[C@@H](OC(=O)OCC)c1ccnc2ccc(OC)cc12	x	x	x	-5	x	x
C[C@]12CCC(=O)C=C1C=CC1C2CC[C@@]2(C)C1CC[C@@]2(O)CCC(=O)O (stereo partly specified)	x	x	x	0	x	x
COCCCn1c(N)c(C(=O)NCCC(C)C)c2nc3ccccc3nc21	22*	3	2	7	2	-1
CCCCCc1cc(O)c2c3c(c(=O)oc2c1)CN(C)CC3	8.0*	1	0	-4	-4	-1
Oc1ccccc1/C=N/NP(=S)(c1ccccc1)c1ccccc1	1	-1	0	1	x	x
CN(C)[C@@H]1C(=O)C(C(N)=O)=C(O)[C@@]2(O)C(=O)C3=C(O)c4c(O)cccc4[C@@](C)(O)[C@H]3[C@H](O)[C@@H]12	16*	1	-1	-25	2	7
Cc1ccc(N2C(=O)/C(=C/c3ccc(CN(CCC#N)S(C)(=O)=O)o3)C(=O)NC2=S)cc1	5.2*	0	x	x	x	x
O=C1CC[C@@]2(O)[C@H]3Cc4ccc(O)c5c4C2(CCN3CC2CC2)[C@H]1O5	x	x	x	-8	x	x
C[C@H]1[C@H](O)[C@@H](C)/C=C/C=C/CC/C=C/C=C/C=C/C=C/C(OC2O[C@H](C)[C@@H](O)[C@H](N)[C@@H]2O)CC2O[C@](O)(CC(O)C(O)CCC(O)CC(O)CC(O)CC(=O)O[C@H]1C)CC(O)C2C(=O)O (stereo partly specified)	x	x	x	-1	x	x
COc1ccc(-n2nnnc2C(CCSC)N2CCC(n3c(=O)[nH]c4ccccc43)CC2)cc1 (stereo unspecified)	13*	-1	-1	-6	8.2*	-1
CCc1nnc(NC(=O)CCc2nc(C3=CCN(C)CC3)no2)s1	63*	0	-1	1	62*	2	GFP quench dose=>68
O=C(NC1CCCCC1)Oc1cc2oc(=O)sc2cc1Cl	6.3*	0	0	0	-1	-2
COc1ccc2c(c1)[C@]13CCCC[C@H]1[C@H](C2)N(C)CC3	x	x	x	3	x	x
Cc1ccc(/C=C2\C(=O)NC(=S)N(c3ccc(F)cc3)C2=O)o1	5	-2	2	1	x	x
NCCc1cc(O)c(O)cc1O	39*	0	11*!	-28	41*	8.7*
COc1ccc2nc(NC(=O)CCc3nc(C4=CCN(C)CC4)no3)sc2c1	75*	0	x	x	80*	-1	GFP quench dose=>68
C[C@]12CCC3C(C(=O)C[C@H]4C[C@@H](O)CC[C@]34C)C1CCC2=O (stereo partly specified)	21*	0	0	-3	20*	-1	GFP quench dose=>68
C=CC[C@]1(O)CCC2C3CCC4=CC(=O)CCC4=C3C=C[C@@]21C (stereo partly specified)	x	x	x	-5	x	x
CCC(c1nnnn1-c1ccc(OC)cc1)N1CCC(n2c(=O)[nH]c3ccccc32)CC1 (stereo unspecified)	6	0	1	-3	x	x
Cc1nc2nc(C)n(CCN3CCOCC3)c(=O)c2c(-c2cccc([N+](=O)[O-])c2)c1C(=O)CCCCCCCCCCN1CCC(c2ccccc2)(c2ccccc2)CC1	61*	-1	-1	-3	69*	1	GFP quench dose=>68
CCC(=O)O[C@H]1CCC2C3CCC4=CC(=O)CC[C@]4(C)C3CC[C@@]21C (stereo partly specified)	x	x	x	1	x	x
Oc1ccc(/C=N/NP(=S)(c2ccccc2)c2ccccc2)c(O)c1O	16*	0	1	3	9.0*	5
COc1ccc(CCN)cc1O	1	-1	-2	-9	x	x
O=C(O)CCCCC1SCC2NC(=O)NC21 (stereo unspecified)	86*	0	-1	1	92*	0	GFP quench dose=>68
SMILES	Rin1 Abl inh	Tb MetRS inh	PG9 Ab binder	NR1D1 modulator	Rin1-Abl confirm	GFP quencher	others
COc1ccc(C(c2nnnn2-c2ccc3c(c2)OCCO3)N2CCC(n3c(=O)[nH]c4ccccc43)CC2)cc1 (stereo unspecified)	7	0	1	0	x	x
CCOC(=O)c1ccc(NC(=O)NC2CC3CCC(C2)N3)cc1 (stereo unspecified)	18*	-1	-1	1	26*	0	GFP quench dose=>68
COc1cc(C(c2c(C)[nH]n(-c3ccccc3)c2=O)c2c(C)[nH]n(-c3ccccc3)c2=O)cc(OC)c1OC	9.7*	-1	-2	1	x	x
CCOC(=O)C(C)Oc1cc(C)cc2oc(=O)c3c(c12)CCCC3 (stereo unspecified)	5	0	0	4	x	x
CC(=O)OCC1=C(C(=O)O)N2C(=O)[C@@H](NC(=O)CCCC(N)C(=O)O)C2SC1 (stereo partly specified)	x	x	x	8	x	x
C=CCN1CCc2cccc3c2[C@H]1Cc1ccc(O)c(O)c1-3	8.5*	0	2	-3	7.1*	11*
COc1cc2c(ccc3cc(OC)c(OC)c(O)c32)cc1O	21*	-1	0	-28	17*	6	GFP quench dose=>68
Fc1ccc(CNCCc2ccccc2F)cc1	1	-1	0	-7	x	x
C=CCN1CC[C@]23c4c5ccc(O)c4O[C@@H]2C(=O)CC[C@@]3(O)[C@H]1C5	x	x	x	-4	x	x
C#C[C@@H]1CC2C3CCC4=C[C@@H](OC(C)=O)CCC4C3CC[C@]2(C)[C@H]1OC(C)=O (stereo partly specified)	x	x	x	6	x	x
O=C(O)c1cccc2c1NC(C(=O)O)C1CC(Sc3ccccc3[N+](=O)[O-])C(Cl)C21 (stereo unspecified)	11*	1	-10	-33	5	20*
CC(C)(N)Cc1ccccc1	x	x	x	1	x	x
Oc1ccc2c3c1O[C@H]1[C@@H](O)CC[C@@]4(O)[C@@H](C2)N(CC2CCC2)CC[C@]314	11*!	-1	-1	-9	-2	-2
Fc1ccccc1CCNCc1ccccc1	8.8*	0	-1	2	1	-1
O=[N+]([O-])c1ccc(NCCCN2CCOCC2)nc1	-1	-1	0	2	x	x
CCn1nc(-c2cccs2)nc2c(=O)n(C)c(=O)nc1-2	20*	22*	x	x	x	x
O=C1CC2OCC=C3CN4CC[C@]56c7ccccc7N1C5[C@H]2[C@H]3CC46 (stereo partly specified)	x	x	x	-4	x	x
CC(=O)c1ccc2c(c1)C1C(Cl)C(Sc3ccccc3[N+](=O)[O-])CC1C(C(=O)O)N2 (stereo unspecified)	4	0	-6	-24	x	x
C#CCN1CC(=O)N(COC(=O)C2C(C=C(C)C)C2(C)C)C1=O (stereo unspecified)	x	x	x	12	x	x
